# In paper PMC7415440 (Drug Design, Development and Therapy, 2020):
# Columns and labels:
# [1] = SAD study safety and tolerability assessment; type: in vivo, human; settings: for Number of Subjects with AEs (%) / Number of Subjects with Drug Related AEs (% total): 6 subjects
# Procedure, shortened: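 Randomised, double-blind, placebo-controlled trial in healthy Korean males (active:placebo 6:2 per group), single iv infusion in normal saline over 0.5 h at 35–600 mg. Dose escalation was decided by the DSMB. Subjects were in-house days 1–2, revisited day 3, and had follow-up 7 days post-dose. Monitoring covered vital signs, 12-lead ECG, haematology, chemistry, urinalysis, physical exams and AEs, with relationship to drug assigned.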
# stroke animal model = settings: ref unpublished data on file, Jeil Pharma, Seoul, Korea; cited from earlier work
# tMCAO stroke model = tMCAO stroke model using monkeys; cited from earlier work
# [2] = MAD study safety and tolerability assessment; type: in vivo, human; settings: for Number of Subjects with AEs (%) / Number of Subjects with Drug Related AEs (% total): 6 subjects
# Procedure, shortened: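 Double-blind, placebo-controlled trial in healthy Korean males (active:placebo 6:2 per group), infused iv in normal saline over 1 h every 12 h, seven doses over 3.5 days, at 150, 300 or 450 mg. Subjects were in-house days 1–5, with follow-up 8 days after the last dose. Monitoring covered vital signs, 12-lead ECG, clinical labs, physical exams and AEs, with intensity and relationship to drug recorded.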
# [3] = Major metabolites in samples of the highest dose groups; type: in vivo, human; settings: 600 mg in SAD and 450 mg in MAD
# [4] = tested on: regulatory T cells (Tregs) in peripheral blood mononuclear cells (PBMCs); settings: PBMCs incubated for 24 h with high-dose JPI-289; cited from earlier work
# [5] = single iv dose, n=40, number of subjects [cases]
# [6] = multiple iv doses, n=24, number of subjects [cases]
smiles,measurement,setting,value
CCOc1cc(CN2CCOCC2)cc2[nH]c(=O)c3c(c12)NCCC3.Cl.Cl.O.O [JPI-289],intensity of AEs,[1]; SAD,mild in intensity
same,"abnormalities in laboratory tests, physical examinations, vital signs, or electrocardiograms",[1]; SAD and MAD,No clinically significant abnormalities
same,intensity of AEs,[1]; SAD and MAD studies together,all mild in intensity
same,maximum tolerated dose,"[1]; SAD, decided by DSMB, dizziness as dose-limiting toxicity",600 mg
same,tolerability,"[1]; SAD, dose range 35–600 mg",well tolerated
same,serious AEs,[1]; entire course of the study (SAD and MAD),No serious AEs occurred
same,Number of Subjects with AEs (%),[1]; single iv dose 35 mg,3 (50.0)
same,Number of Subjects with Drug Related AEs (% total),[1]; single iv dose 35 mg,1 (16.7)
same,Number of Subjects with AEs (%),[1]; single iv dose 75 mg,0 (0.0)
same,Number of Subjects with Drug Related AEs (% total),[1]; single iv dose 75 mg,0 (0.0)
same,Number of Subjects with AEs (%),[1]; single iv dose 150 mg,0 (0.0)
same,Number of Subjects with Drug Related AEs (% total),[1]; single iv dose 150 mg,0 (0.0)
same,Number of Subjects with AEs (%),[1]; single iv dose 300 mg,0 (0.0)
same,Number of Subjects with Drug Related AEs (% total),[1]; single iv dose 300 mg,0 (0.0)
same,Number of Subjects with AEs (%),[1]; single iv dose 600 mg,3 (50.0)
same,Number of Subjects with Drug Related AEs (% total),[1]; single iv dose 600 mg,3 (50.0)
same,"Abdominal discomfort, Drug-Related",[1]; [5],0 [0]
same,"Abdominal discomfort, Not Related",[1]; [5],0 [0]
same,"Abdominal discomfort, Total",[1]; [5],0 [0]
same,"Bilirubin total increased, Drug-Related",[1]; [5],1 [1]
same,"Bilirubin total increased, Not Related",[1]; [5],0 [0]
same,"Bilirubin total increased, Total",[1]; [5],1 [1]
same,"Diarrhea, Drug-Related",[1]; [5],0 [0]
same,"Diarrhea, Not Related",[1]; [5],1 [1]
same,"Diarrhea, Total",[1]; [5],1 [1]
same,"Dizziness, Drug-Related",[1]; [5],3 [4]
same,"Dizziness, Not Related",[1]; [5],0 [0]
same,"Dizziness, Total",[1]; [5],3 [4]
same,"Fever, Drug-Related",[1]; [5],0 [0]
same,"Fever, Not Related",[1]; [5],0 [0]
same,"Fever, Total",[1]; [5],0 [0]
same,"Headache, Drug-Related",[1]; [5],0 [0]
same,"Headache, Not Related",[1]; [5],0 [0]
same,"Headache, Total",[1]; [5],0 [0]
same,"Heart rate increased, Drug-Related",[1]; [5],0 [0]
same,"Heart rate increased, Not Related",[1]; [5],1 [1]
same,"Heart rate increased, Total",[1]; [5],1 [1]
same,"Sinus tachycardia, Drug-Related",[1]; [5],0 [0]
same,"Sinus tachycardia, Not Related",[1]; [5],0 [0]
same,"Sinus tachycardia, Total",[1]; [5],0 [0]
same,"Stomatitis, Drug-Related",[1]; [5],0 [0]
same,"Stomatitis, Not Related",[1]; [5],0 [0]
same,"Stomatitis, Total",[1]; [5],0 [0]
same,"Urticaria, Drug-Related",[1]; [5],0 [0]
same,"Urticaria, Not Related",[1]; [5],0 [0]
same,"Urticaria, Total",[1]; [5],0 [0]
same,time after stroke onset at which treatment showed efficacy,stroke animal model,more than 10 h
same,decrease in infarction volume,tMCAO stroke model,53%
same,intensity of AEs,[2]; MAD,mild in intensity
same,tolerability,"[2]; MAD, dose range 150–450 mg",well tolerated
same,total number of AEs,"[2]; MAD, in seven subjects",12
same,Number of Subjects with AEs (%),[2]; multiple iv doses 150 mg,0 (0.0)
same,Number of Subjects with Drug Related AEs (% total),[2]; multiple iv doses 150 mg,0 (0.0)
same,Number of Subjects with AEs (%),[2]; multiple iv doses 300 mg,1 (16.7)
same,Number of Subjects with Drug Related AEs (% total),[2]; multiple iv doses 300 mg,1 (16.7)
same,Number of Subjects with AEs (%),[2]; multiple iv doses 450 mg,5 (83.3)
same,Number of Subjects with Drug Related AEs (% total),[2]; multiple iv doses 450 mg,4 (66.7)
same,"Abdominal discomfort, Drug-Related",[2]; [6],0 [0]
same,"Abdominal discomfort, Not Related",[2]; [6],1 [1]
same,"Abdominal discomfort, Total",[2]; [6],1 [1]
same,"Bilirubin total increased, Drug-Related",[2]; [6],1 [1]
same,"Bilirubin total increased, Not Related",[2]; [6],0 [0]
same,"Bilirubin total increased, Total",[2]; [6],1 [1]
same,"Diarrhea, Drug-Related",[2]; [6],0 [0]
same,"Diarrhea, Not Related",[2]; [6],1 [1]
same,"Diarrhea, Total",[2]; [6],1 [1]
same,"Dizziness, Drug-Related",[2]; [6],2 [2]
same,"Dizziness, Not Related",[2]; [6],0 [0]
same,"Dizziness, Total",[2]; [6],2 [2]
same,"Fever, Drug-Related",[2]; [6],1 [1]
same,"Fever, Not Related",[2]; [6],0 [0]
same,"Fever, Total",[2]; [6],1 [1]
same,"Headache, Drug-Related",[2]; [6],2 [2]
same,"Headache, Not Related",[2]; [6],0 [0]
same,"Headache, Total",[2]; [6],2 [2]
same,"Heart rate increased, Drug-Related",[2]; [6],0 [0]
same,"Heart rate increased, Not Related",[2]; [6],0 [0]
same,"Heart rate increased, Total",[2]; [6],0 [0]
same,"Sinus tachycardia, Drug-Related",[2]; [6],1 [1]
same,"Sinus tachycardia, Not Related",[2]; [6],0 [0]
same,"Sinus tachycardia, Total",[2]; [6],1 [1]
same,"Stomatitis, Drug-Related",[2]; [6],1 [1]
same,"Stomatitis, Not Related",[2]; [6],0 [0]
same,"Stomatitis, Total",[2]; [6],1 [1]
same,"Urticaria, Drug-Related",[2]; [6],2 [2]
same,"Urticaria, Not Related",[2]; [6],0 [0]
same,"Urticaria, Total",[2]; [6],2 [2]
same,number of metabolites detected,[3],Twenty-two
same,proportions of regulatory T cells (Tregs),[4],can be increased
